Test results from BindingDB's records for doi:10.1016/j.bmcl.2005.03.058 (Wyeth Research, 2005).

Experiments:
[1] = molecular target: UDP-N-acetylglucosamine 1-carboxyvinyltransferase (Escherichia coli (strain K12), UniProt P0A749); assay: Inhibitory concentration against MurA enzyme in Escherichia coli
How it was run: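 Enzyme preincubated with inhibitor 10 min at 37 °C before substrates were added. Reaction ran 30 min at 37 °C and was stopped with malachite green reagent (0.03% malachite green, 1.4% ammonium molybdate, 1.3 N HCl) for phosphate read-out.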

[2] = molecular target: T1, UDP-N-acetylenolpyruvoylglucosamine reductase (Escherichia coli (strain K12), UniProt P08373); assay: Inhibitory concentration against MurB enzyme in Escherichia coli
T1 sequence (P08373 whole entry): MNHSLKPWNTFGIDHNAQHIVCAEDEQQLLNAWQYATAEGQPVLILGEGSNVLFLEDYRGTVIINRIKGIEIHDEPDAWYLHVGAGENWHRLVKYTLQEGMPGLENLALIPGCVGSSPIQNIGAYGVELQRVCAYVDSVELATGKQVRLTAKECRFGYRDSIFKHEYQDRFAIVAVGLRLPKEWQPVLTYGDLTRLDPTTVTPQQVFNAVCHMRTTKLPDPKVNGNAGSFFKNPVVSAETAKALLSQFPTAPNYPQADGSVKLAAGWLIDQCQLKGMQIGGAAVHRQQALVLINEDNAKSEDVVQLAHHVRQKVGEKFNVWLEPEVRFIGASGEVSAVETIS
How it was run: (§1)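 Enzyme (20 nM) preincubated 20 min with inhibitor, then substrates added to final 50 µM EP-UNAG and 100 µM NADPH. Activity followed spectrophotometrically. At least six inhibitor concentrations between 1.5 and 50 µM per compound. IC50 from sigmoid Hill curve fit (0–100).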

[3] = molecular target: T2, UDP-N-acetylenolpyruvoylglucosamine reductase (Staphylococcus aureus, UniProt P61431); assay: Inhibitory concentration against MurB enzyme in Staphylococcus aureus; how it was run: as §1
T2 sequence (P61431 whole entry): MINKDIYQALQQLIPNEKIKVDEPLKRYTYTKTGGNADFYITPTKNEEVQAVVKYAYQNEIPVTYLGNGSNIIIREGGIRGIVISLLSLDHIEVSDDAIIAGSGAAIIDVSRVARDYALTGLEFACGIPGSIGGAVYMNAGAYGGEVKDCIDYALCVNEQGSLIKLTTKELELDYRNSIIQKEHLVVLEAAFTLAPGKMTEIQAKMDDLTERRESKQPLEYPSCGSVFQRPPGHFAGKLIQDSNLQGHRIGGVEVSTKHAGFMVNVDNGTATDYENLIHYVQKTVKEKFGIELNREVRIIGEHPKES

Sequence of UDP-N-acetylglucosamine 1-carboxyvinyltransferase (P0A749 whole entry): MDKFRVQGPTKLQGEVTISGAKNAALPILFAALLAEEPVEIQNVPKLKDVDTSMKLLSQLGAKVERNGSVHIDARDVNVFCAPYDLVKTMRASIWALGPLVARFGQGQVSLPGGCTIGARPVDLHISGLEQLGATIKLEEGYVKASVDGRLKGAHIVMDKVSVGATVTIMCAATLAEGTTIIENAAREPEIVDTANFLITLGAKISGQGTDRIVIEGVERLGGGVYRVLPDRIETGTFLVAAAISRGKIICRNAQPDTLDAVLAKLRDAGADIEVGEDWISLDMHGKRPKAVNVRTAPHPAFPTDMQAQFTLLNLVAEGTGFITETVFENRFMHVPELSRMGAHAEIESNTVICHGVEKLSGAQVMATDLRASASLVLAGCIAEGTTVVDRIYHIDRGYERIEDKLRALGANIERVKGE

Row | Structure (SMILES) | IC50 [1] | IC50 [2] | IC50 [3]
1 | CCC(CC)Cc1c(O)n(-c2ccc(Cl)cc2)n(-c2ccc(Cl)cc2)c1=O [1,2-Bis-(4-chloro-phenyl)-4-(2-ethyl-butyl)-pyrazolidine-3,5-dione] | > 50 µM | 50 µM | 
2 | CCN(CC)CCc1c(O)n(-c2ccc(Cl)cc2)n(-c2ccc(Cl)cc2)c1=O [1,2-Bis-(4-chloro-phenyl)-4-(2-diethylamino-ethyl)-pyrazolidine-3,5-dione] | > 50 µM | > 50 µM | 
3 | CCN(CCc1c(O)n(-c2ccc(Cl)cc2)n(-c2ccc(Cl)cc2)c1=O)Cc1ccccc1 [4-[2-(Benzyl-ethyl-amino)-ethyl]-1,2-bis-(4-chloro-phenyl)-pyrazolidine-3,5-dione] | > 50 µM | > 50 µM | > 50 µM

Now from value to molecule:

Row | IC50 [1] | IC50 [2] | IC50 [3] | Structure (SMILES)
4 | > 50 µM | > 50 µM |  | O=c1c(Cc2ccccc2)c(O)n(-c2ccc(Cl)cc2)n1-c1ccc(Cl)cc1 [4-Benzyl-1,2-bis-(4-chloro-phenyl)-pyrazolidine-3,5-dione]
5 | > 50 µM | 50 µM |  | COc1cccc(Cc2c(O)n(-c3ccc(Cl)cc3)n(-c3ccc(Cl)cc3)c2=O)c1 [1,2-Bis-(4-chloro-phenyl)-4-(3-methoxy-benzyl)-pyrazolidine-3,5-dione]
6 | > 50 µM | > 50 µM | > 50 µM | O=c1c(Cc2ccccc2Cl)c(O)n(-c2ccc(Cl)cc2)n1-c1ccc(Cl)cc1 [4-(2-Chloro-benzyl)-1,2-bis-(4-chloro-phenyl)-pyrazolidine-3,5-dione]
